Legend:
[1] = Reversal of P-gp-mediated multidrug resistance in human K562/A02 cells assessed as reduction of adriamycin IC50 at 5 uM after 48 hrs by MTT assay; format: cell-based; details: K562/A02, 48 h
In short: (§1)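 MTT on K562/A02 cells exposed to a series of adriamycin concentrations, with or without modulator at 5 µM; 0.1% DMSO as solvent control. Reversal fold = adriamycin IC50 without modulator / IC50 with modulator.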

[2] = Resistance factor, ratio of adriamycin IC50 for human K562/A02 cells over-expressing Pgp to adriamycin IC50 for human K562/A02 cells over-expressing Pgp in presence of 5 uM compound; format: functional; in short: as §1
[3] = Cytotoxicity against human K562/A02 cells at 5 uM after 48 hrs by MTT assay; format: cell-based; details: k562/a02, 48 h
In short: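 Adriamycin-selected K562/A02 cells given test compound alone at 5 µM for 48 h; cytotoxicity scored by MTT as intrinsic growth inhibition.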

[4] = Cytotoxicity against human K562/A02 cells after 48 hrs by MTT assay; format: functional, cell-based; details: K562/A02, 48 h
[5] = Cytotoxicity against human GES-1 cells after 48 hrs by MTT assay; format: cell-based; details: GES1, 48 h
[6] = Reversal of P-gp-mediated multidrug resistance in human K562/A02 cells assessed as reduction of adriamycin IC50 at 2.5 uM after 48 hrs by MTT assay; format: cell-based; details: K562/A02, 48 h
In short: (§2)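 K562/A02 (P-gp-overexpressing) cells given graded adriamycin plus modulator at 2.5, 1.25, 0.625, 0.31, 0.156, 0.078 or 0.04 µM; verapamil 2.5 µM as positive control; adriamycin IC50 by MTT. Reversal fold = IC50 without modulator / IC50 with modulator. Two to three experiments, mean ± SEM.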

[7] = Reversal of P-gp-mediated multidrug resistance in human K562/A02 cells assessed as reduction of adriamycin IC50 at 1.25 uM after 48 hrs by MTT assay; format: cell-based; details: K562/A02, 48 h; in short: as §2
[8] = Reversal of P-gp-mediated multidrug resistance in human K562/A02 cells assessed as reduction of adriamycin IC50 at 0.625 uM after 48 hrs by MTT assay; format: cell-based; details: K562/A02, 48 h; in short: as §2
[9] = Reversal of P-gp-mediated multidrug resistance in human K562/A02 cells assessed as reduction of adriamycin IC50 at 0.31 uM after 48 hrs by MTT assay; format: cell-based; details: K562/A02, 48 h; in short: as §2
[10] = Reversal of P-gp-mediated multidrug resistance in human K562/A02 cells assessed as reduction of adriamycin IC50 at 0.156 uM after 48 hrs by MTT assay; format: cell-based; details: K562/A02, 48 h; in short: as §2
[11] = Reversal of P-gp-mediated multidrug resistance in human K562/A02 cells assessed as reduction of adriamycin IC50 at 0.078 uM after 48 hrs by MTT assay; format: cell-based; details: K562/A02, 48 h; in short: as §2
[12] = Reversal of P-gp-mediated multidrug resistance in human K562/A02 cells assessed as reduction of adriamycin IC50 at 0.04 uM after 48 hrs by MTT assay; format: cell-based; details: K562/A02, 48 h; in short: as §2
[13] = Resistance factor, ratio of adriamycin IC50 for human K562/A02 cells over-expressing Pgp to adriamycin IC50 for human K562/A02 cells over-expressing Pgp in presence of 2.5 uM compound; format: functional; in short: as §2
[14] = Resistance factor, ratio of adriamycin IC50 for human K562/A02 cells over-expressing Pgp to adriamycin IC50 for human K562/A02 cells over-expressing Pgp in presence of 1.25 uM compound; format: functional; in short: as §2
[15] = Resistance factor, ratio of adriamycin IC50 for human K562/A02 cells over-expressing Pgp to adriamycin IC50 for human K562/A02 cells over-expressing Pgp in presence of 0.625 uM compound; format: functional; in short: as §2
[16] = Resistance factor, ratio of adriamycin IC50 for human K562/A02 cells over-expressing Pgp to adriamycin IC50 for human K562/A02 cells over-expressing Pgp in presence of 0.31 uM compound; format: functional; in short: as §2
[17] = Resistance factor, ratio of adriamycin IC50 for human K562/A02 cells over-expressing Pgp to adriamycin IC50 for human K562/A02 cells over-expressing Pgp in presence of 0.156 uM compound; format: functional; in short: as §2
[18] = Resistance factor, ratio of adriamycin IC50 for human K562/A02 cells over-expressing Pgp to adriamycin IC50 for human K562/A02 cells over-expressing Pgp in presence of 0.078 uM compound; format: functional; in short: as §2
[19] = Resistance factor, ratio of adriamycin IC50 for human K562/A02 cells over-expressing Pgp to adriamycin IC50 for human K562/A02 cells over-expressing Pgp in presence of 0.04 uM compound; format: functional; in short: as §2
K562/A02 [20] = test: Reversal of P-gp-mediated multidrug resistance in human K562/A02 cells assessed as reduction of adriamycin IC50 after 48 hrs by MTT assay; format: cell-based
[21] = Reversal of P-gp-mediated multidrug resistance in human K562/A02 cells assessed as reduction of adriamycin IC50 at 5 uM incubated for 24 hrs prior to adriamycin treatment measured after 48 hrs by MTT assay; format: cell-based
In short: (§3)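 K562/A02 cells incubated 24 h with 5 µM modulator, verapamil or vehicle, then washed with growth medium. […] Reversal fold = IC50 without modulator / IC50 with modulator. Two to three experiments, mean ± SEM.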

[22] = Reversal of P-gp-mediated multidrug resistance in human K562/A02 cells assessed as reduction of adriamycin IC50 at 5 uM incubated for 24 hrs followed by adriamycin treatment post compound washout measured after 48 hrs by MTT assay; format: cell-based; in short: as §3
[23] = Reversal of P-gp-mediated multidrug resistance in human K562/A02 cells assessed as reduction of adriamycin IC50 at 5 uM incubated for 24 hrs followed by adriamycin treatment 6 hrs post compound washout measured after 48 hrs by MTT assay; format: cell-based; in short: as §3
[24] = Reversal of P-gp-mediated multidrug resistance in human K562/A02 cells assessed as reduction of adriamycin IC50 at 5 uM incubated for 24 hrs followed by adriamycin treatment 12 hrs post compound washout measured after 48 hrs by MTT assay; format: cell-based; in short: as §3
[25] = Resistance factor, ratio of adriamycin IC50 for human K562/A02 cells over-expressing Pgp to adriamycin IC50 for human K562/A02 cells over-expressing Pgp in presence of 5 uM compound incubated for 24 hrs prior to adriamycin treatment; format: functional; in short: as §3
[26] = Resistance factor, ratio of adriamycin IC50 for human K562/A02 cells over-expressing Pgp to adriamycin IC50 for human K562/A02 cells over-expressing Pgp in presence of 5 uM compound incubated for 24 hrs followed by adriamycin treatment post compound washout; format: functional; in short: as §3
[27] = Resistance factor, ratio of adriamycin IC50 for human K562/A02 cells over-expressing Pgp to adriamycin IC50 for human K562/A02 cells over-expressing Pgp in presence of 5 uM compound incubated for 24 hrs followed by adriamycin treatment 6 hrs post compound washout; format: functional; in short: as §3
[28] = Resistance factor, ratio of adriamycin IC50 for human K562/A02 cells over-expressing Pgp to adriamycin IC50 for human K562/A02 cells over-expressing Pgp in presence of 5 uM compound incubated for 24 hrs followed by adriamycin treatment 12 hrs post compound washout; format: functional; in short: as §3
K562/A02 [29] = test: Inhibition of P-gp mediated efflux in human K562/A02 cells assessed as intracellular rhodamine-123 accumulation at 0.5 uM incubated for 60 mins prior to substrate addition measured after 90 mins by flow cytometry relative to control; format: cell-based
In short: (§4)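 K562 and K562/A02 cells pretreated 60 min with 0.5, 2.5 or 5 µM test compound or verapamil, then 5 µM rhodamine-123 added for 90 min. Cells washed twice with PBS and resuspended in medium; mean fluorescence read by flow cytometry. Fold change taken against 0.1% DMSO control in each cell group. Three independent experiments, mean ± SD.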

K562/A02 [30] = test: Inhibition of P-gp mediated efflux in human K562/A02 cells assessed as intracellular rhodamine-123 accumulation at 2.5 uM incubated for 60 mins prior to substrate addition measured after 90 mins by flow cytometry relative to control; format: cell-based; in short: as §4
K562/A02 [31] = test: Inhibition of P-gp mediated efflux in human K562/A02 cells assessed as intracellular rhodamine-123 accumulation at 5 uM incubated for 60 mins prior to substrate addition measured after 90 mins by flow cytometry relative to control; format: cell-based; in short: as §4
K562/A02 [32] = test: Inhibition of P-gp mediated efflux in human K562/A02 cells assessed as intracellular rhodamine-123 accumulation incubated for 60 mins prior to substrate addition measured after 90 mins by flow cytometry relative to control; format: cell-based; in short: as §4
K562/A02 [33] = test: Inhibition of P-gp mediated efflux in human K562/A02 cells assessed as intracellular rhodamine-123 accumulation at 5 uM incubated for 60 mins prior to substrate addition measured after 90 mins by flow cytometry relative to DMSO control

COc1cc2c(cc1OC)CN(CCn1cc(COc3ccccc3NC(=O)c3ccc(C(C)(C)C)cc3)nn1)CC2
IC50 [1]: 1.67 µM | Ratio IC50 [2]: 32.5 | Activity [3]: < 10% | IC50 [4]: > 80 µM | IC50 [5]: > 80 µM | IC50 [6]: 2.97 µM | IC50 [7]: 3.14 µM | IC50 [8]: 5.2 µM | IC50 [9]: 6.39 µM | IC50 [10]: 37 µM | IC50 [11]: 43.8 µM | IC50 [12]: 32.9 µM | Ratio IC50 [13]: 18.5 | Ratio IC50 [14]: 17.4 | Ratio IC50 [15]: 10.5 | Ratio IC50 [16]: 8.6 | Ratio IC50 [17]: 1.5 | Ratio IC50 [18]: 1.3 | Ratio IC50 [19]: 1.6 | Activity (K562/A02 [20]): Dose-dependent effect | IC50 [21]: 2.16 µM | IC50 [22]: 11 µM | IC50 [23]: 35.6 µM | IC50 [24]: 54.5 µM | Ratio IC50 [25]: 37.4 | Ratio IC50 [26]: 7.7 | Ratio IC50 [27]: 2.4 | Ratio IC50 [28]: 1.5 | fold change (FC) (K562/A02 [29]): 1.55 | fold change (FC) (K562/A02 [30]): 2.4 | fold change (FC) (K562/A02 [31]): 4.04 | inhibition (K562/A02 [32]): Dose-dependent effect | Ratio (K562/A02 [33]): 2.4

Reference: ChEMBL document CHEMBL3352496, “Design, synthesis and evaluation of novel triazole core based P-glycoprotein-mediated multidrug resistance reversal agents” (Bioorg Med Chem, 2014)
